Data on 16 compounds can be found in PubChem BioAssay.

Experiment [1] is described as follows: reducers of endogenous Her2 protein level, primary screen, SKBR3 breast tumor cells, AlphaScreen, ATP viability (AID 461;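 active = Her2 level under about 52% in both replicate screens, with viability over 70% of control, limit read from the data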;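 as to Her2 level: lower value means less Her2 protein in the cells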;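 as to viability: percent of carrier control wells set as 100% viability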). The settings on record: 18-24 h, measured here: SKBR3 viability, ATP luminescence, at 10 µM. In general terms: Alpha assays give light when donor and acceptor beads are brought close together.
In experiment [2] the target is Receptor tyrosine-protein kinase erbB-2 (Homo sapiens) (UniProt P04626). The description is as above. The settings on record: 18-24 h, at 10 µM, stronger effect = lower value.
Sequence of Receptor tyrosine-protein kinase erbB-2 (Homo sapiens) (P04626 whole entry, looked up): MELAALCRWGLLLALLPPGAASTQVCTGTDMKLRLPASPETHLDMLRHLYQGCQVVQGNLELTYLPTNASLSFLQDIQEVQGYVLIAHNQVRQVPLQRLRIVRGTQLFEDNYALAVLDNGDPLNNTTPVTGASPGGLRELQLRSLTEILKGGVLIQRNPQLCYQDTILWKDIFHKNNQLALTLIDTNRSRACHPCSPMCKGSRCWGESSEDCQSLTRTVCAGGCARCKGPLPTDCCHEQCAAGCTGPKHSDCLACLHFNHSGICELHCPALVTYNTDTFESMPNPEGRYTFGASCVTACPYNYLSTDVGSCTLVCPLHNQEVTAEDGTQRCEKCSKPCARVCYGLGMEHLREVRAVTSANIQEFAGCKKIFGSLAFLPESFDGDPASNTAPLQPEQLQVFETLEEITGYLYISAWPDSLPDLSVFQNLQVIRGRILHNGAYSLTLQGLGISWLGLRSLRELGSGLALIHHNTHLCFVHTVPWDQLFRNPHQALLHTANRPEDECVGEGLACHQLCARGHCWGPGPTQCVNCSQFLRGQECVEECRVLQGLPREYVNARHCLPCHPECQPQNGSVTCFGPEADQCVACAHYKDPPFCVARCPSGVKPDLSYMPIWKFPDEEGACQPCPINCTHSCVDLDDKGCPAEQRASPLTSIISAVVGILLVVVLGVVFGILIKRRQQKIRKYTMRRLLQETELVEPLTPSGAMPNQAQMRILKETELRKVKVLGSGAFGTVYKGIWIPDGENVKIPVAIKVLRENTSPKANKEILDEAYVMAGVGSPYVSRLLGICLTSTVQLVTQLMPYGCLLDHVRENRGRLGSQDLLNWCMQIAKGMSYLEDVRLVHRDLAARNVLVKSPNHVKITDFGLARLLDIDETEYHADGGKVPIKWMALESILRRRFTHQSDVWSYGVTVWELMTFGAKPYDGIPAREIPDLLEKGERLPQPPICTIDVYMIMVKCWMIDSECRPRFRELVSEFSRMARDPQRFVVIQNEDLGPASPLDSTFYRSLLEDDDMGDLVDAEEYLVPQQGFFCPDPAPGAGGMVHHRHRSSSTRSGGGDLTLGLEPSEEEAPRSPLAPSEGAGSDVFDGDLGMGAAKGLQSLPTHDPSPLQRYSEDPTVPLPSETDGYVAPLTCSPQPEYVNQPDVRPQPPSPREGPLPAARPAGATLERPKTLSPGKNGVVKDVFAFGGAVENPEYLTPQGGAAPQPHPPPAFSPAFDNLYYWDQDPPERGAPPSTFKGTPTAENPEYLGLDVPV
A short description of experiment [3]: SK-BR-3 cell growth inhibitors, pilot screen, 24 h, human (AID 572;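 active = viability at or below 10% of carrier control in both of two separate runs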;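 also: compound exposure lasted between 18 and 24 h rather than exactly 24 h; 100% = carrier-treated control wells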). As to conditions: SK-BR-3 viability, CellTiter-Glo luminescence, at 10 µM, stronger effect = lower value.
Experiment [4] is described as follows: HUVEC growth inhibition – cell-based, human, primary screen (AID 575).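 Also: 100% = median of untreated cell wells with 0.1% DMSO on each plate.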 The settings on record: HUVEC proliferation, CellTiter-Glo luminescence, 72 h; at 10 µM; stronger effect = lower value. Put shortly: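 material = primary HUVEC, no more than 12 passages | input = 1250 cells per well | controls = vehicle and MePR control wells | measured by = CTG luminescence | times = 72 h compound incubation | format = collagen-coated 384-well format | read-out = % viability vs DMSO wells | doses = single 10 µM dose, 0.1% DMSO, from 5x medium stock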
(Cellular ATP, detected with luciferase, serves as a proxy for viable cell number.)

Experiment [5] in a line: growth inhibitors of H69AR lung tumor, primary screen, human, duplicate replicates (AID 580;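 active = viability at or under a set limit in both replicates, limit being median viability minus 3 SD, cut at about 48% in these data, passing the limit was not always enough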;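 also: 100% = mean luminescence of untreated wells and 0% = no signal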). As to conditions: H69AR lung tumor cells viability, ATP luminescence, 72 h; at 10 µM; stronger effect = lower value.
The nature of experiment [6]: reversal of MRP1-mediated doxorubicin resistance, pilot screen, H69AR cells, doxorubicin co-treatment (AID 601;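 active = viability loss from added drug above about 55%, and viability with drug at most 40%, in both replicates, limit read from the data, passing the limit was not always enough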). As to conditions: CellTiter-Glo, 72 h, at 10 µM; for differential viability (reversal): stronger effect = higher value.
The nature of experiment [7]: 384-well plate pilot, post-Golgi transport modulator project, inhibition of yeast transport mutant growth (AID 636; in the data active = inhibition above about 31%). As to conditions: absorbance 615 nm, about 18 h, stronger effect = higher value.
The nature of experiment [8]: growth suppression of yeast trafficking mutant, preliminary HTS, modulators of trafficking downstream of Golgi apparatus project, 1536-format plate, OD 615 nm (AID 637; in the data active = inhibition above about 30%). The settings on record: yeast transport mutant growth, absorbance 615 nm, 18 h; stronger effect = higher value.
[9] abbreviates: H69AR cells + 2 uM doxorubicin, measured here: viability with 2 uM doxorubicin, stronger effect = lower value.
Where [10] appears, read: H69AR cells, compound alone cytotoxicity.

The viability is a read-out of living cells in per cent, often relative to untreated cells. By inhibition is commonly meant the change of the read-out against control, counted positive when it falls.

The source made the active and inactive calls.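 The calls were made as follows, unless noted: active = viability at or below 30% in both replicate assays; inconclusive = viability at or below 30% in just one of the two assays; inactive = the rest.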

On to `CCC(C(=O)Nc1ccccc1C(=O)N1CCCC1)N1C(=O)c2ccccc2C1=O` (stereo not given), for which the viability in experiment [1] was 96.5%; in experiment [3] it was 96.5% (inactive); in experiment [4], 78.3% (inactive); in experiment [5], 102% (inactive); in experiment [6] (setting [9]), 95.8%; in experiment [6] (setting [10]), 102%. In experiment [2], the Her2 level was 88% (inactive). For the same compound, the differential viability (reversal) in experiment [6] (H69AR cells + 2 uM doxorubicin) is 5.91% (inactive). The inhibition in experiment [7] was -3.29% (inactive); in experiment [8] it was -4.83% (inactive).

Take `COC(=O)c1ccc(C(=O)OC)c(NC(=O)Nc2ccc3c(c2)OCO3)c1`: the viability in experiment [1] was 86.5%; in experiment [3], 86.5% (inactive); in experiment [4], 89.1% (inactive); in experiment [5] it was 92.7% (inactive); in experiment [6] (setting [9]), 95.4%; in experiment [6] (setting [10]), 92.7%. Further, the Her2 level in experiment [2] is 106% (inactive). The differential viability (reversal) in experiment [6] (H69AR cells + 2 uM doxorubicin) is -2.65% (inactive). The inhibition in experiment [7] was -0.78% (inactive); in experiment [8], -9.67% (inactive).

In the case of `C1=Nc2c(NCc3ccccc3)ncnc2Oc2ccccc21`, the viability in experiment [1] was 83%; in experiment [3] it was 83% (inactive); in experiment [4], 80.6% (inactive); in experiment [5] it was 91.7% (inactive); in experiment [6] (setting [9]), 83.7%; in experiment [6] (setting [10]), 91.7%. Besides, the Her2 level in experiment [2] was 84.5% (inactive). Also, the differential viability (reversal) in experiment [6] (H69AR cells + 2 uM doxorubicin) is 7.99% (inactive). Further, the inhibition in experiment [7] is 2.13% (inactive); in experiment [8], 0.16% (inactive).

Consider `CCOC(=O)CCNC(=O)Nc1ccc2nc(C)n(Cc3ccccc3Cl)c(=O)c2c1`, for which the viability in experiment [1] was 87%; in experiment [3], 87% (inactive); in experiment [4], 92.9% (inactive); in experiment [5] it was 94.9% (inactive); in experiment [6] (setting [9]), 87%; in experiment [6] (setting [10]), 94.9%. Also, the Her2 level in experiment [2] is 110% (inactive). The differential viability (reversal) in experiment [6] (H69AR cells + 2 uM doxorubicin) was 7.92% (inactive). Moreover, the inhibition is -0.92% (inactive) in experiment [7] and 1.67% (inactive) in experiment [8].

On to `O=C(O)c1ccccc1C(=O)Nc1ccccc1`, for which the viability in experiment [1] was 121%; in experiment [3], 121% (inactive); in experiment [4], 103% (inactive); in experiment [5], 105% (inactive); in experiment [6] (setting [9]) it was 92.8%; in experiment [6] (setting [10]), 105%. Besides, the Her2 level in experiment [2] is 124% (inactive). For the same compound, the differential viability (reversal) in experiment [6] (H69AR cells + 2 uM doxorubicin) is 12.1% (inactive). Also, the inhibition is -6.97% (inactive) in experiment [7] and -2.13% (inactive) in experiment [8].

As to `O=C(CCc1ccc(S(=O)(=O)N2CCOCC2)cc1)NCCc1ccccn1`, the viability is 100% in experiment [1]; 100% (inactive) in experiment [3]; 94.8% (inactive) in experiment [4]; 87.9% (inactive) in experiment [5]; 102% in experiment [6] (setting [9]); 87.9% in experiment [6] (setting [10]). In addition, the Her2 level in experiment [2] was 102% (inactive). Moreover, the differential viability (reversal) in experiment [6] (H69AR cells + 2 uM doxorubicin) is -13.7% (inactive). The inhibition is -1.04% (inactive) in experiment [7] and -4.13% (inactive) in experiment [8].

For `O=C(CN1C(=O)COCC1=O)N1CCOCC1`, the viability in experiment [1] is 91%; in experiment [3] it was 91% (inactive); in experiment [4] it was 104% (inactive); in experiment [5] it was 96.9% (inactive); in experiment [6] (setting [9]), 97.5%; in experiment [6] (setting [10]), 96.9%. The Her2 level in experiment [2] was 86.5% (inactive). For the same compound, the differential viability (reversal) in experiment [6] (H69AR cells + 2 uM doxorubicin) was -0.64% (inactive). For the same compound, the inhibition in experiment [7] is 0.26% (inactive); in experiment [8], 0% (inactive).

Consider `Cc1ccc2cc(C(c3nnnn3CC3CCCO3)N3CCc4ccccc4C3)c(=O)[nH]c2c1` (stereo not given), for which the viability in experiment [1] is 87%; in experiment [3], 87% (inactive); in experiment [4], 105% (inactive); in experiment [5], 100% (inactive); in experiment [6] (setting [9]) it was 102%; in experiment [6] (setting [10]) it was 100%. Also, in experiment [2], the Her2 level was 82% (inactive). Moreover, in experiment [6] (H69AR cells + 2 uM doxorubicin), the differential viability (reversal) was -2.15% (inactive). Also, the inhibition in experiment [7] was -3.84% (inactive); in experiment [8], -6.83% (inactive).

Take `CC(C)(C)N=C1NC(=NC(C)(C)C)c2ccccc21`: the viability was 77% in experiment [1]; 77% (inactive) in experiment [3]; 86% (inactive) in experiment [4]; 69.3% (inactive) in experiment [5]; 80.8% in experiment [6] (setting [9]); 69.3% in experiment [6] (setting [10]). Besides, the Her2 level in experiment [2] was 86% (inactive). The differential viability (reversal) in experiment [6] (H69AR cells + 2 uM doxorubicin) was -11.5% (inactive). The inhibition in experiment [7] was 0.92% (inactive); in experiment [8], -7.64% (inactive).

As for `O=C(COc1ccc(S(=O)(=O)N2CCCC2)cc1Cl)NC1CC1`, the viability is 126% in experiment [1]; 126% (inactive) in experiment [3]; 112% (inactive) in experiment [4]; 101% (inactive) in experiment [5]; 93.2% in experiment [6] (setting [9]); 101% in experiment [6] (setting [10]). Moreover, in experiment [2], the Her2 level was 108% (inactive). Further, the differential viability (reversal) in experiment [6] (H69AR cells + 2 uM doxorubicin) was 7.76% (inactive). The inhibition in experiment [7] is -5.68% (inactive); in experiment [8] it was 3.67% (inactive).

`CCOC(=O)c1sc(NC(=O)CSc2nnnn2-c2ccccc2)c(C(=O)OCC)c1C`: the viability in experiment [1] was 80%; in experiment [3] it was 80% (inactive); in experiment [4], 36.6% (inactive); in experiment [5] it was 65.7% (inactive); in experiment [6] (setting [9]) it was 46.1%; in experiment [6] (setting [10]) it was 65.7%. The Her2 level in experiment [2] is 85% (inactive). Also, in experiment [6] (H69AR cells + 2 uM doxorubicin), the differential viability (reversal) is 19.6% (inactive). Besides, the inhibition in experiment [7] is 4.68% (inactive); in experiment [8] it was -6.83% (inactive).

Consider `Cc1ccc2nc(SC(C)C(=O)N3CCCC3)[nH]c2c1` (stereo not given), for which the viability is 87.5% in experiment [1]; 87.5% (inactive) in experiment [3]; 91.4% (inactive) in experiment [4]; 97.6% (inactive) in experiment [5]; 91.6% in experiment [6] (setting [9]); 97.6% in experiment [6] (setting [10]). In addition, in experiment [2], the Her2 level is 108% (inactive). Further, in experiment [6] (H69AR cells + 2 uM doxorubicin), the differential viability (reversal) was 6.04% (inactive). Besides, the inhibition in experiment [7] was -0.92% (inactive); in experiment [8], -6.35% (inactive).

As for `COc1ccc(CNC(=O)Cn2nc(C(F)(F)F)c3c2CCC3)cc1`, the viability in experiment [1] is 89.5%; in experiment [3] it was 89.5% (inactive); in experiment [4] it was 103% (inactive); in experiment [5], 99.5% (inactive); in experiment [6] (setting [9]) it was 87.6%; in experiment [6] (setting [10]), 99.5%. Moreover, the Her2 level in experiment [2] is 91.5% (inactive). Moreover, in experiment [6] (H69AR cells + 2 uM doxorubicin), the differential viability (reversal) was 11.9% (inactive). Besides, the inhibition is -6.13% (inactive) in experiment [7] and 5.74% (inactive) in experiment [8].

Regarding `O=C(CSc1nnc(SCc2ccc(Cl)cc2)s1)N1CCN(C(=O)c2ccco2)CC1`, the viability was 80.5% in experiment [1]; 80.5% (inactive) in experiment [3]; 70.3% (inactive) in experiment [4]; 100% (inactive) in experiment [5]; 89.2% in experiment [6] (setting [9]); 100% in experiment [6] (setting [10]). In experiment [2], the Her2 level is 93% (inactive). The differential viability (reversal) in experiment [6] (H69AR cells + 2 uM doxorubicin) is 10.9% (inactive). In addition, the inhibition was -8.36% (inactive) in experiment [7] and -5.56% (inactive) in experiment [8].

For the compound `COc1ccccc1-n1c(SCC(=O)Nc2ccc3c(c2)OCO3)nc2c(c1=O)SCC2`, the viability is 82.5% in experiment [1]; 82.5% (inactive) in experiment [3]; 85% (inactive) in experiment [4]; 87.4% (inactive) in experiment [5]; 86.7% in experiment [6] (setting [9]); 87.4% in experiment [6] (setting [10]). In experiment [2], the Her2 level was 112% (inactive). Besides, the differential viability (reversal) in experiment [6] (H69AR cells + 2 uM doxorubicin) was 0.71% (inactive). For the same compound, the inhibition in experiment [7] is -0.55% (inactive); in experiment [8], 23.5% (inactive).

Turning to `CC(C)(C)OC(=O)N1CC=C2C(C#N)=C(N)C(C#N)(C#N)[C@H](c3cccnc3)[C@H]2C1`, the viability is 88% in experiment [1]; 88% (inactive) in experiment [3]; 81.1% (inactive) in experiment [4]; 86.3% (inactive) in experiment [5]; 98.7% in experiment [6] (setting [9]); 86.3% in experiment [6] (setting [10]). Besides, the Her2 level in experiment [2] was 100% (inactive). The differential viability (reversal) in experiment [6] (H69AR cells + 2 uM doxorubicin) is -12.4% (inactive). Also, the inhibition is -2.67% (inactive) in experiment [7] and 14% (inactive) in experiment [8].
